# Assay results taken from ChEMBL document CHEMBL1148420, “Identification and synthesis of [1,2,4]triazolo[3,4-a]phthalazine derivatives as high-affinity ligands to the alpha 2 delta-1 subunit of voltage gated calcium channel” (Bioorg Med Chem Lett, 2004).
# Molecular target: T1, Voltage-dependent calcium channel subunit alpha-2/delta-1 (Homo sapiens, UniProt P54289)
# Experiment: Binding affinity against alpha-2 delta-1 subunit of voltage gated subunit of Ca+2 channel in human
# Outline: (§1)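 [3H]gabapentin displacement binding on A710 membranes (HEK 293 cells stably transfected with human α1B, β3a and α2δ-1b subunits), following a literature method.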
# T1 sequence (P54289 25-956 limits assumed): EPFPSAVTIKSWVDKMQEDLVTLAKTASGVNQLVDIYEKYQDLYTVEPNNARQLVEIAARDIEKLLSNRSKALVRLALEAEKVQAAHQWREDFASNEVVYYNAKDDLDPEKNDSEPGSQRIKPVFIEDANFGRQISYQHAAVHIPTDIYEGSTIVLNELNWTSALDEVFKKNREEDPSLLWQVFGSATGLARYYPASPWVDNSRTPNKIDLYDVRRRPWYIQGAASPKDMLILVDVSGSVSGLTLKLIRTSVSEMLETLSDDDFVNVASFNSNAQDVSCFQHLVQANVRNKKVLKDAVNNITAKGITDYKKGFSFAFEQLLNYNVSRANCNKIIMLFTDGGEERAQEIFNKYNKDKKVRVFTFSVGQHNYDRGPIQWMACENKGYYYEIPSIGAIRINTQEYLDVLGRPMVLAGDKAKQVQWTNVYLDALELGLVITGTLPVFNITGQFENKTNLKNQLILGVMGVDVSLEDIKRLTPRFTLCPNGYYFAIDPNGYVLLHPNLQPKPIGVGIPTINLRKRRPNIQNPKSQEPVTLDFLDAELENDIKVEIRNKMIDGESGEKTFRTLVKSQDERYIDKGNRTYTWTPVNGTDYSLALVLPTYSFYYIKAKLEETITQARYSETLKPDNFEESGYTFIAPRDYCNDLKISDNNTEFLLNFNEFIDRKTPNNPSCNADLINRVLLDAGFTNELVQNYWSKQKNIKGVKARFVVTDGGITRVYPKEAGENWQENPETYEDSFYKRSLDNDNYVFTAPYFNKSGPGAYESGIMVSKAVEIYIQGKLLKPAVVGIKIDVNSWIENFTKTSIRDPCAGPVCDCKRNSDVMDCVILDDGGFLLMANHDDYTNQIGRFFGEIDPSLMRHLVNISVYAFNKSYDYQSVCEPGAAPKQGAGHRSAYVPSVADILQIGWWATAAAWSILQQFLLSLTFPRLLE
# T1 sequence (P54289 957-1103 limits assumed): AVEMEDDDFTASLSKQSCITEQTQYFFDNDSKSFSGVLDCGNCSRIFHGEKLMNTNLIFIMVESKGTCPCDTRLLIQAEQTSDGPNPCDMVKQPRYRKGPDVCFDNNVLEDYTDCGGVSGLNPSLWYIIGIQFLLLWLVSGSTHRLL
row,IC50 [µM],SMILES
1,0.195,c1ccc(CCNCc2cccc(COc3nn4c(-c5ccccc5)nnc4c4ccccc34)n2)cc1
2,0.116,COc1cccc(CCNCc2cccc(COc3nn4c(C(F)(F)F)nnc4c4ccccc34)n2)c1
3,0.829,COc1ccc(CCNCc2cccc(COc3nn4c(C(F)(F)F)nnc4c4ccccc34)n2)cc1
4,0.241,CCc1nnc2c3ccccc3c(OCc3cccc(CNCCc4ccccc4)n3)nn12
5,0.194,CSc1nnc2c3ccccc3c(OCc3cccc(CNCCc4ccccc4)n3)nn12
6,0.23,c1ccc(CCNCc2cccc(COc3nn4cnnc4c4ccccc34)n2)cc1
7,0.291,Fc1ccccc1CCNCc1cccc(COc2nn3c(C(F)(F)F)nnc3c3ccccc23)n1
8,0.145,c1ccc(CCNCc2cccc(COc3nn4c(C5CCCCC5)nnc4c4ccccc34)n2)cc1
9,0.22,Cc1cc(-c2nnc3c4ccccc4c(OCc4cccc(CNCCc5ccccc5)n4)nn23)no1
10,0.145,Cc1nnc2c3ccccc3c(OCc3cccc(CNCCc4ccccc4)n3)nn12
11,0.131,COCc1nnc2c3ccccc3c(OCc3cccc(CNCCc4ccccc4)n3)nn12
12,0.342,CC(C)c1nnc2c3ccccc3c(OCc3cccc(CNCCc4ccccc4)n3)nn12
13,0.272,c1ccc(CCNCc2cccc(COc3nn4c(C5CC5)nnc4c4ccccc34)n2)cc1
14,0.072,FC(F)(F)c1nnc2c3ccccc3c(OCc3cccc(CNCCc4ccccc4)n3)nn12

# Molecular target: T1, Voltage-dependent calcium channel subunit alpha-2/delta-1
# Experiment: Binding affinity against alpha2 delta-1 subunit of voltage-gated calcium channel in human.
# Outline: as §1
row,IC50 [µM],SMILES
1,0.03,[3H]c1cccc(CCN[C@@H](C)c2cccc(COc3nn4c(C(F)(F)F)nnc4c4ccccc34)n2)c1
2,0.028,C[C@H](NCCc1cccc(Br)c1)c1cccc(COc2nn3c(C(F)(F)F)nnc3c3ccccc23)n1
3,10,CN(CCc1ccccc1)Cc1cccc(COc2nn3c(C(F)(F)F)nnc3c3ccccc23)n1
4,0.63,Fc1ccc(CCNCc2cccc(COc3nn4c(C(F)(F)F)nnc4c4ccccc34)n2)cc1
5,0.03,C[C@H](NCCc1ccccc1)c1cccc(COc2nn3c(C(F)(F)F)nnc3c3ccccc23)n1
6,10,CC(C)(Cc1ccccc1)NCc1cccc(COc2nn3c(C(F)(F)F)nnc3c3ccccc23)n1
7,0.26,Cc1ccc(CCNCc2cccc(COc3nn4c(C(F)(F)F)nnc4c4ccccc34)n2)cc1
8,0.161,Fc1cccc(CCNCc2cccc(COc3nn4c(C(F)(F)F)nnc4c4ccccc34)n2)c1
9,0.7,C[C@@H](Cc1ccccc1)NCc1cccc(COc2nn3c(C(F)(F)F)nnc3c3ccccc23)n1
10,0.448,Cc1ccccc1CCNCc1cccc(COc2nn3c(C(F)(F)F)nnc3c3ccccc23)n1
11,10,C[C@@H](NCCc1ccccc1)c1cccc(COc2nn3c(C(F)(F)F)nnc3c3ccccc23)n1
12,0.015,Cc1cccc(CCNCc2cccc(COc3nn4c(C(F)(F)F)nnc4c4ccccc34)n2)c1
13,0.229,FC(F)(F)c1nnc2c3ccccc3c(OCc3cccc(CNC4C[C@H]4c4ccccc4)n3)nn12 (mixture of isomers)
14,0.174,CC(C)C(NCCc1ccccc1)c1cccc(COc2nn3c(C(F)(F)F)nnc3c3ccccc23)n1 (racemic)
15,1.37,CC(Cc1ccccc1)NCc1cccc(COc2nn3c(C(F)(F)F)nnc3c3ccccc23)n1 (racemic)
16,0.029,Cc1cccc(CCNC(C)c2cccc(COc3nn4c(C(F)(F)F)nnc4c4ccccc34)n2)c1 (racemic)
17,0.036,CC(NCCc1ccccc1)c1cccc(COc2nn3c(C(F)(F)F)nnc3c3ccccc23)n1 (racemic)
18,0.198,CC(CNCc1cccc(COc2nn3c(C(F)(F)F)nnc3c3ccccc23)n1)c1ccccc1 (racemic)
19,0.183,CCC(NCCc1ccccc1)c1cccc(COc2nn3c(C(F)(F)F)nnc3c3ccccc23)n1 (racemic)
